In ChEMBL document CHEMBL1687893 (Eur J Med Chem, 2011):

Assays:
Mus musculus [1] = experiment: Antiinflammatory activity against xylene-induced ear edema in Kunming mouse assessed as reduction in ear swelling weight at 100 mg, ip administered 2 hrs post challenge measured after 30 mins; assay type: functional
Summary of the method: (§1)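 Male Kunming mice (~20 g), fasted 12 h, groups of 6. Compound given i.p.; 30 min later 0.015 mL xylene applied to front and back surfaces of right ear, left ear as control. Killed 2 h after xylene; 7 mm circular ear sections weighed and measured. Swelling taken as weight and thickness over untreated left ear. Mean ± S, one-way ANOVA.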

Mus musculus [2] = experiment: Antiinflammatory activity against xylene-induced ear edema in Kunming mouse assessed as reduction in ear swelling thickness at 100 mg, ip administered 2 hrs post challenge measured after 30 mins; assay type: functional; summary of the method: as §1
Mus musculus [3] = experiment: Antiinflammatory activity against xylene-induced ear edema in Kunming mouse assessed as reduction in ear swelling thickness at 25 mg, ip administered 2 hrs post challenge measured after 30 mins; assay type: functional; summary of the method: as §1
Mus musculus [4] = experiment: Antiinflammatory activity against xylene-induced ear edema in Kunming mouse assessed as reduction in ear swelling weight at 25 mg, […]; assay type: functional
Mus musculus [5] = experiment: Antiinflammatory activity against xylene-induced ear edema in ip dosed Kunming mouse assessed as reduction in ear swelling administered 2 hrs post challenge measured after 30 mins; assay type: functional, organism-based; summary of the method: as §1
Mus musculus [6] = experiment: Antiinflammatory activity against xylene-induced ear edema in Kunming mouse assessed as reduction in ear swelling thickness at 200 mg, ip administered 2 hrs post challenge measured after 30 mins; assay type: functional; summary of the method: as §1
MDA-MB-231 = experiment: Cytotoxicity against human MDA-MB-231 cells assessed as growth inhibition after 72 hrs; details: MDA-MB-231, 72 h
MCF7 [7] = experiment: Cytotoxicity against human MCF7 cells assessed as growth inhibition after 72 hrs; details: MCF7, 72 h
Mus musculus [8] = experiment: Antiinflammatory activity against xylene-induced ear edema in Kunming mouse assessed as reduction in ear swelling weight at 200 mg, […]; assay type: functional
[9] = molecular target: Prostaglandin G/H synthase 2 (Homo sapiens) (UniProt P35354); experiment: Inhibition of human COX-2 at 10 uM by ELISA relative to licofelone
[10] = molecular target: Prostaglandin G/H synthase 1 (Ovis aries) (UniProt P05979); experiment: Inhibition of ovine COX-1 at 10 uM by ELISA relative to licofelone
MCF7 [11] = experiment: Antiproliferative activity against human MCF-7 cells at 0.63 uM to 10 uM after 20 to 140 hrs; assay type: functional, cell-based; details: TDE = time-dependent effect
Summary of the method: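 MCF-7 cells in DMEM with 5% FBS, seeded at 7500 cells/mL and grown 3 days before compound addition. Exposed to a range of concentrations for up to 144 h. Biomass measured by glutaraldehyde fixation, crystal violet staining, ethanol extraction and absorbance at 590 nm. Expressed as corrected T/C % = (T−C0)/(C−C0)·100.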

| Compound | inhibition (INH) (Mus musculus [1]) [%] | inhibition (INH) (Mus musculus [2]) [%] | inhibition (INH) (Mus musculus [3]) [%] | inhibition (INH) (Mus musculus [4]) [%] | inhibition (Mus musculus [5]) | inhibition (INH) (Mus musculus [6]) [%] | IC50 (MDA-MB-231) [µM] | IC50 (MCF7 [7]) [µM] | inhibition (INH) (Mus musculus [8]) [%] | inhibition [9] [%] | inhibition [10] [%] | Activity (MCF7 [11]) |
| --- | --- | --- | --- | --- | --- | --- | --- | --- | --- | --- | --- | --- |
| CC1(C)Cc2c(-c3ccccc3)c(-c3ccc(Cl)cc3)c(CC(=O)O)n2C1 [LICOFELONE] | 43.9 | 52.2 | 49.2 | 33.3 | Dose-dependent effect | 74.6 | 36.7 | 5.5 | 77.2 |  |  |  |
| CC1(C)Cc2c(-c3ccccc3)c(-c3ccc(Cl)cc3)c(C(=O)COC(=O)Cc3ccccc3)n2C1 | 26.3 | 35.8 |  |  |  |  | > 50 | 4.7 |  |  |  |  |
| CCC(=O)c1c(-c2ccc(Cl)cc2)c(-c2ccccc2)c2n1CC(C)(C)C2 | 24.6 | 22.5 |  |  |  |  | 19.2 | 8.7 |  | 9 | 11 |  |
| CC1(C)Cc2c(-c3ccccc3)c(-c3ccc(Cl)cc3)cn2C1 |  |  |  |  |  |  | 19.7 | 5.6 |  |  |  |  |
| CC1(C)Cc2c(-c3ccccc3)c(-c3ccc(Cl)cc3)c(C(=O)COC(=O)c3ccc([N+](=O)[O-])cc3)n2C1 | 1.8 | 6.5 |  |  |  |  | 7.3 | 4.8 |  |  |  |  |
| Cc1ccccc1C(=O)OCC(=O)c1c(-c2ccc(Cl)cc2)c(-c2ccccc2)c2n1CC(C)(C)C2 | 12.3 | 34.1 |  |  |  |  | 12.9 | 6.2 |  |  |  |  |
| Cc1cc(C(=O)OCC(=O)c2c(-c3ccc(Cl)cc3)c(-c3ccccc3)c3n2CC(C)(C)C3)cc([N+](=O)[O-])c1 | 7 | 26.8 |  |  |  |  |  |  |  |  |  |  |
| CC1(C)Cc2c(-c3ccccc3)c(-c3ccc(Cl)cc3)c(C(=O)COC(=O)c3ccccc3Cl)n2C1 | 12.3 | 20.3 |  |  |  |  | 31.8 | 5.2 |  |  |  |  |
| CCCCCC(=O)c1c(-c2ccc(Cl)cc2)c(-c2ccccc2)c2n1CC(C)(C)C2 | 14 | 37 |  |  |  |  | 31.3 | 5.4 |  | 9 | 11 |  |
| CC1(C)Cc2c(-c3ccccc3)c(-c3ccc(Cl)cc3)c(C(=O)CCl)n2C1 | 28.1 | 24.6 |  |  |  |  | 35.4 | 5.8 |  | 9 | 11 |  |
| CC(=O)c1c(-c2ccc(Cl)cc2)c(-c2ccccc2)c2n1CC(C)(C)C2 | 54.4 | 50.7 |  |  |  |  | 3.3 | 2 |  | 9 | 11 | tde |
| Cc1cccc(C(=O)OCC(=O)c2c(-c3ccc(Cl)cc3)c(-c3ccccc3)c3n2CC(C)(C)C3)c1 | 17.5 | 50.7 |  |  |  |  | > 50 | 3.8 |  |  |  |  |
| CC1(C)Cc2c(-c3ccccc3)c(-c3ccc(Cl)cc3)c(C(=O)COC(=O)c3ccc(Cl)cc3)n2C1 | 24.6 | 29.7 |  |  |  |  | > 50 | 3.9 |  |  |  |  |
| CC(C)Cc1ccc(C(C)C(=O)O)cc1 (stereo unspecified) [IBUPROFEN] | 51.2 | 54.3 |  |  |  |  |  |  |  |  |  |  |
| COc1ccc(C(=O)OCC(=O)c2c(-c3ccc(Cl)cc3)c(-c3ccccc3)c3n2CC(C)(C)C3)cc1 | 15.8 | 10.1 |  |  |  |  | > 50 | 11.9 |  |  |  |  |
| COc1ccccc1C(=O)OCC(=O)c1c(-c2ccc(Cl)cc2)c(-c2ccccc2)c2n1CC(C)(C)C2 | 31.6 | 18.1 |  |  |  |  | > 50 | 4.5 |  |  |  |  |
| CC1(C)Cc2c(-c3ccccc3)c(-c3ccc(Cl)cc3)c(C(=O)COC(=O)c3cccc(Cl)c3)n2C1 | 3.5 | 1.4 |  |  |  |  | > 50 | 5.2 |  |  |  |  |
| CCC(=O)OCC(=O)c1c(-c2ccc(Cl)cc2)c(-c2ccccc2)c2n1CC(C)(C)C2 | 3.5 | 12.3 |  |  |  |  | 3.1 | 1.7 |  | 9 | 11 | tde |
| CC(=O)OCC(=O)c1c(-c2ccc(Cl)cc2)c(-c2ccccc2)c2n1CC(C)(C)C2 | 19.3 | 37 |  |  |  |  | 4.4 | 2.5 |  | 9 | 11 |  |
| CC1(C)Cc2c(-c3ccccc3)c(-c3ccc(Cl)cc3)c(C(=O)COC=O)n2C1 | 19.3 | 20.3 |  |  |  |  | 1.8 | 1.5 |  | 9 | 11 | tde |
| CC1(C)Cc2c(-c3ccccc3)c(-c3ccc(Cl)cc3)c(C(=O)COC(=O)c3ccc(Cl)cc3Cl)n2C1 | 43.9 | 8 |  |  |  |  | > 50 | 6.7 |  |  |  |  |
| CC1(C)Cc2c(-c3ccccc3)c(-c3ccc(Cl)cc3)c(C(=O)COC(=O)Cc3ccc(Cl)cc3)n2C1 | 35.1 | 37 |  |  |  |  | > 50 | 7.1 |  |  |  |  |
| Cc1ccc(C(=O)OCC(=O)c2c(-c3ccc(Cl)cc3)c(-c3ccccc3)c3n2CC(C)(C)C3)cc1 | 22.8 | 21 |  |  |  |  | > 50 | > 50 |  |  |  |  |
| Cc1ccc(-c2cc(C(F)(F)F)nn2-c2ccc(S(N)(=O)=O)cc2)cc1 [CELECOXIB] | 46.3 | 47.9 |  |  |  |  |  |  |  |  |  |  |
| CC1(C)Cc2c(-c3ccccc3)c(-c3ccc(Cl)cc3)c(C(=O)COC(=O)c3ccccc3O)n2C1 | 31.6 | 14.5 |  |  |  |  | > 50 | 8.2 |  |  |  |  |
| O=c1[nH]cc(F)c(=O)[nH]1 [FLUOROURACIL] |  |  |  |  |  |  | 9.6 | 4.7 |  |  |  |  |
